From article PMC4938124 (Biochemistry, 2015)

Tests used:
hIYD·flox = target: T1, hIYD·flox (Homo sapiens, UniProt Q6PHW0); assay: Stopped-flow kinetics of halotyrosine binding to hIYD·flox; details: relative to Cl-, Br- and I-Tyr
T1 sequence (Q6PHW0 32-289): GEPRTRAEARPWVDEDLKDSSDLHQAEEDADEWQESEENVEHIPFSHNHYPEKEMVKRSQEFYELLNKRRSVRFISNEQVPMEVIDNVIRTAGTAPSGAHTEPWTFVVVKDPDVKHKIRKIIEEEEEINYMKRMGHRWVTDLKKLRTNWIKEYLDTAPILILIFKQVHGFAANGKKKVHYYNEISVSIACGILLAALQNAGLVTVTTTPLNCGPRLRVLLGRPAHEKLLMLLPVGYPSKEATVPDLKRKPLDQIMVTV
Procedure, shortened: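 hIYD (residues 1–31 removed, SUMO fusion, SUMO cleaved) in 500 mM NaCl, 10% glycerol, 1 mM DTT, 50 mM sodium phosphate pH 7.4, 25 °C. Stopped-flow mixing of equal volumes under air: hIYD·flox 2 μM final with halotyrosine 5–50 μM final. Flavin fluorescence quench (λex 450 nm, λem >530 nm) followed 1 ms–1 s, fit single-exponential. kon from least-squares fit of kobs versus ligand concentration.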

hIYD·flhq [1] = target: T2, hIYD·flhq (Homo sapiens, UniProt Q6PHW0); assay: Stopped-flow single-turnover oxidation of hIYD·flhq by halotyrosines; format: biochemical; details: set by detection threshold of the stopped-flow instrument
T2 sequence (Q6PHW0 32-289): T1 sequence (Q6PHW0 32-289)
Procedure, shortened: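 Anaerobic stopped-flow at 25 °C, pH 7.4 phosphate/NaCl/glycerol/DTT buffer. Dithionite-reduced hIYD·flhq was mixed 1:1 with argon-sparged halotyrosine. At 8 μM enzyme, I-Tyr was 20–200 μM and A446 was followed from 10 ms to beyond 7 s with single-exponential fits. At 5 μM enzyme, substrate was 200 μM, with diode-array spectra from 4 ms plus A360 traces fit single- or double-exponential. Spectra were globally analysed.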

IYD = details: cited from earlier work
hIYD = details: estimate, limited by solubility; cited from earlier work
hIYD·flhq [2] = target: T2, hIYD·flhq; assay: Stopped-flow oxidation of hIYD·flhq by oxygen; format: biochemical; details: A446, 25 °C, pH 7.4, oxygen 60–610 μM
Procedure, shortened: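 hIYD·flhq, made by stoichiometric dithionite titration under anaerobic conditions, 5 μM final, in 500 mM NaCl, 10% glycerol, 1 mM DTT, 50 mM sodium phosphate pH 7.4, 25 °C. Stopped-flow mix with equal volume of same buffer equilibrated with air or 10/50/100% O2 (oxygen solutions 60–610 μM). A446 traces single-exponential; diode-array spectra 4 ms–7 s. kox from linear fit of kobs versus [O2]; three independent measurements averaged.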

N[C@@H](Cc1ccc(O)c(F)c1)C(=O)O [F-Tyr]
binding rate (kon) slower than the other halotyrosines (hIYD·flox): approximately 5 fold | binding rate (kon) slower than the other halotyrosines (hIYD·flox; listed as fluorotyrosine): 5 fold | oxidation of flhq slower than that with I-Tyr (hIYD·flhq [1]): at least 160 fold | dehalogenation by IYD (IYD): inert

N[C@@H](Cc1ccc(O)cc1)C(=O)O [Tyr, tyrosine]
Kd (hIYD): > 1000 µM

O=O [oxygen]
kox, second-order rate constant for reaction between hIYD·flhq and oxygen (hIYD·flhq [2]): (9.3 ± 0.3) × 10^3 M^–1 s^–1
